Runt-SMMHC FRET: inhibitors of human RUNX1 Runt domain binding to CBFb-SMMHC. Cerulean-Runt/Venus-CBFb-SMMHC FRET ratio 530/480, 1 h. inhibition, % at 20 µM. 0.74% of 220,000 active. AID 1434;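 active = mean inhibition across duplicate retests at 20 µM reaching about 50%, limit read from the data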;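 also: 0% = DMSO wells and 100% = wells with excess untagged CBFb-SMMHC; inhibitors lower the FRET ratio by blocking Runt binding to CBFb-SMMHC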
Target sequence (Q01196 whole entry, looked up, the tested form may be a part): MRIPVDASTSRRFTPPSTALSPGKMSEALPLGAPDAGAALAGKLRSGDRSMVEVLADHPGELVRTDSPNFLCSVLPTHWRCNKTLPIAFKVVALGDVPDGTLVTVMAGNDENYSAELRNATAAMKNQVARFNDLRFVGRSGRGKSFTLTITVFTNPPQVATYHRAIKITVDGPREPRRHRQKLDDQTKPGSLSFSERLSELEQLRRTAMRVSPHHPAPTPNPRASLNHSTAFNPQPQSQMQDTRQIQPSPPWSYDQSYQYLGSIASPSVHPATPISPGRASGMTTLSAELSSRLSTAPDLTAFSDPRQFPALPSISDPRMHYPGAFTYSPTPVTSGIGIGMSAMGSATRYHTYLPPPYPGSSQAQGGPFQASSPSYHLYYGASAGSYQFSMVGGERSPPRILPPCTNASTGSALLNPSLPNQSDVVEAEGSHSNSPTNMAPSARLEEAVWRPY
Target sequence (Q13951 whole entry, looked up, the tested form may be a part): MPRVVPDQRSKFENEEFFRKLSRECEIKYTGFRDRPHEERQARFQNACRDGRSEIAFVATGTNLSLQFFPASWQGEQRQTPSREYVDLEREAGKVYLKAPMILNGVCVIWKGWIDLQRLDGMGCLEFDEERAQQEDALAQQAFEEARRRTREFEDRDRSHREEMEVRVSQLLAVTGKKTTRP
Tb hexokinase: T. brucei hexokinase 1 inhibition. recombinant TbHK1, G6PDH-coupled NADH A340. inhibition, % at 10 µM. 0.11% of 220,000 active. AID 1430;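 active = inhibition of 50% or more in the single-dose primary screen; inactive = inhibition below 50%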
p97 inhibitor: blocks human p97 ATPase activity | P55072 | recombinant p97 ATPase, Kinase-Glo ATP luminescence, 3 h | inhibition, % at 8 µM | 0.42% of 220,000 active | AID 1481; in the data active = inhibition above about 15%;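 also: 0% = DMSO vehicle and 100% = wells lacking enzyme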
Runt-CBFb FRET: blocks binding of human RUNX1 Runt domain to CBFb. inhibition, % at 20 µM. AID 1496. Cerulean-Runt/Venus-CBFb FRET ratio 530/480, 1 h. 0.46% of 220,000 active;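 active = inhibition over about 50% at 20 µM in the single-dose screen, limit read from the data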;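 also: 0% = DMSO wells and 100% = excess unlabeled CBFb competitor control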
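Buffer or medium: Tris pH 7.5 buffer with BSA. Assay system: Cerulean-labeled Runt domain protein. Amount: each fluorescent fusion protein 100 nM. Read-out basis: loss of energy transfer signal. Incubation: 1 h compound exposure, room temperature. Probe or stimulus: Venus-CBFb binding partner, 100 nM. Detection: FRET, excitation 422 nm, emission at 530 and 480 nm.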
Hck-Nef inh: human Hck-Nef kinase inhibition; inhibition, % at 20 µM; 0.68% of 220,000 active; AID 463187; P08631; Recombinant Hck-YEEI plus Nef, Z-Lyte FRET kinase assay;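 active = Hck-Nef kinase inhibition above about 50%, limit read from the data; inactive = inhibition below that limit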;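 also: 0% = DMSO with Hck plus Nef and 100% = Hck alone without Nef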
RanGTP-Imp inh: disruptors of Ran-importin-beta complex formation – biochemical, FRET, CFP-Ran, YFP-importin-beta, homogeneous, primary screen | 1.1% of 300,000 active | cell-free CFP-Ran/YFP-importin-beta FRET ratio | inhibition, % (test concentration not listed);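 active = more than half of the replicate wells show a fall in the fluorescence ratio signal beyond about 16%, limit read from the data, passing the limit was not always enough; inconclusive = exactly half of the replicate wells pass the set limit; inactive = fewer than half of replicates pass the limit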;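 also: 0% = DMSO wells and 100% = Ran loaded with GDP instead of GTP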
p97 inh conf: human p97 ATPase inhibition, confirmation; shares compounds with p97 inhibitor; recombinant p97 ATPase, Kinase-Glo ATP luminescence; inhibition, % at 8 µM; 44% of 760 active; AID 1517;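 active = percent inhibition of p97 ATPase above a set limit, the primary screen's mean plus 3 SD, cut at about 15% in these data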;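 also: 0% = DMSO wells and 100% = wells lacking p97 protein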
An asterisk follows results filed as active. The list is not random: actives were taken first. Their share in the collection is about 2.1%.

For Cc1ccc(-n2ncc(Cl)c2C(=O)NC2CC2)cc1 the results were Runt-SMMHC FRET -2, Tb hexokinase -8, p97 inhibitor -3, Runt-CBFb FRET 1, Hck-Nef inh -6 and RanGTP-Imp inh 5.
For O=C(N/N=C/c1ccc2c(c1)OCO2)c1ccccn1 the results were Runt-SMMHC FRET 1, Tb hexokinase -47, p97 inhibitor -33, Runt-CBFb FRET 1, Hck-Nef inh 0 and RanGTP-Imp inh 3.
Screening Cc1ccc(C(=O)/C=C/c2cc(C#N)n(C)c2C)cc1 returned RanGTP-Imp inh 4.
`CCOc1ccc(NC(=O)c2ccc(NC(=S)NC3CCCCC3)cc2)cc1` gave Runt-SMMHC FRET 4, Tb hexokinase 1, p97 inhibitor 15*, Runt-CBFb FRET 4, Hck-Nef inh 15, RanGTP-Imp inh 0 and p97 inh conf 9.
C[n+]1cccc2c(Br)ccc([O-])c21 was read as Runt-SMMHC FRET -6, Tb hexokinase -10, p97 inhibitor 45*, Runt-CBFb FRET 8, Hck-Nef inh 2, RanGTP-Imp inh 6 and p97 inh conf 9.
COc1ccc(CNc2ncnc3c2[nH]c2ccccc23)cc1 was read as Runt-SMMHC FRET 2, Tb hexokinase -21, p97 inhibitor 16*, Runt-CBFb FRET -1, Hck-Nef inh 12, RanGTP-Imp inh inconclusive and p97 inh conf 20*.
`O=C(NNC(=S)NC(=O)c1cccnc1)c1ccc(F)cc1` gave Runt-SMMHC FRET 0, Tb hexokinase -23, p97 inhibitor 15*, Runt-CBFb FRET 10, Hck-Nef inh -28, RanGTP-Imp inh -3 and p97 inh conf 9.
Screening CCn1nc(NS(=O)(=O)c2ccccc2[N+](=O)[O-])c2cc3cccc(C)c3nc21 returned RanGTP-Imp inh -3.
`CC1Cc2ccccc2N1C(=O)c1cc2c(=O)n3ccccc3nc2n1C` (configuration not stated) gave Runt-SMMHC FRET 4, Tb hexokinase -25, p97 inhibitor -1, Runt-CBFb FRET 0, Hck-Nef inh 12 and RanGTP-Imp inh 0.
For Cc1nc(Nc2ccc(O)cc2)c2c3c(sc2n1)CCCC3 the results were Runt-SMMHC FRET 0, Tb hexokinase -15, p97 inhibitor 4, Runt-CBFb FRET 1, Hck-Nef inh 14 and RanGTP-Imp inh 1.
CC(NC(=O)CC(c1ccccc1)c1cc(Cl)ccc1O)c1ccccc1 (configuration not stated) was read as Runt-SMMHC FRET 3, Tb hexokinase 30, p97 inhibitor 15*, Runt-CBFb FRET -1, Hck-Nef inh 1, RanGTP-Imp inh 5 and p97 inh conf 6.
Screening Cc1csc(NC(=O)CSc2[nH]c(=O)ncc2C)n1 returned RanGTP-Imp inh 1.
For O=C(O)c1cc(-c2ccco2)nc2cc3ccccc3cc12 the results were Runt-SMMHC FRET 15, Tb hexokinase 4, p97 inhibitor 30*, Runt-CBFb FRET 30, Hck-Nef inh 35, RanGTP-Imp inh 4 and p97 inh conf 23*.
For CC(=O)c1ccc2cccc3c2c1N=CN3C the results were Runt-SMMHC FRET 60, Tb hexokinase -6, p97 inhibitor 32*, Runt-CBFb FRET -19, Hck-Nef inh 5, RanGTP-Imp inh 1 and p97 inh conf 5.
For CCC(=O)Nc1cccc(-c2cn3ccsc3n2)c1 the results were Runt-SMMHC FRET 3, Tb hexokinase -7, p97 inhibitor 15*, Runt-CBFb FRET -1, Hck-Nef inh 0, RanGTP-Imp inh -2 and p97 inh conf 10.
`N#CC1=C(SCC(=O)Nc2ccc(C(=O)O)cc2)NC(=O)CC1c1ccco1` (configuration not stated) gave Runt-SMMHC FRET 1, Tb hexokinase -4, p97 inhibitor 17*, Runt-CBFb FRET 19, Hck-Nef inh 14, RanGTP-Imp inh -1 and p97 inh conf 9.
For COc1ccc(NC(=O)C(Cl)=C(Cl)Cl)cn1 the results were Runt-SMMHC FRET 2, Tb hexokinase 3, p97 inhibitor 28*, Runt-CBFb FRET 1, Hck-Nef inh 10, RanGTP-Imp inh -1 and p97 inh conf 35*.
For CCc1ccc(C2=Nn3c(nnc3-c3cccs3)SC2)cc1 the results were Runt-SMMHC FRET -2, Tb hexokinase -3, p97 inhibitor 19*, Runt-CBFb FRET -6, Hck-Nef inh -1, RanGTP-Imp inh -2 and p97 inh conf 4.
`O=C(Cn1cc(C(F)(F)F)ccc1=O)NCc1ccc(F)cc1` gave RanGTP-Imp inh 5.
Screening COc1cc2c(cc1OC)C(C)N(C(=O)c1cccs1)CC2 (configuration not stated) returned Runt-SMMHC FRET -4, Tb hexokinase 1, p97 inhibitor 16*, Runt-CBFb FRET 2, Hck-Nef inh -3, RanGTP-Imp inh 2 and p97 inh conf 21*.
For Cc1ccc(-c2cc(-c3ccc(C)o3)nc(N)c2C#N)cc1 the results were Runt-SMMHC FRET 35, Tb hexokinase -6, p97 inhibitor 3, Runt-CBFb FRET 34, Hck-Nef inh 14 and RanGTP-Imp inh 9.
CC(C)(C)OC(=O)N1CCC(CC2CC(c3cccc(Br)c3)=NO2)(C(=O)O)CC1 (configuration not stated) was read as RanGTP-Imp inh 2.
For CSc1nsc(SCc2ccc(Cl)cc2)n1 the results were Runt-SMMHC FRET -1, Tb hexokinase -4, p97 inhibitor 26*, Runt-CBFb FRET -3, Hck-Nef inh -1, RanGTP-Imp inh 0 and p97 inh conf 0.
`COCCOC(=O)C(CC(=O)O)NCc1ccco1` (configuration not stated) gave Runt-SMMHC FRET -6, Tb hexokinase -4, p97 inhibitor 16*, Runt-CBFb FRET -2, Hck-Nef inh -8, RanGTP-Imp inh 1 and p97 inh conf 2.
For O=c1c2ccccc2sn1-c1ccc(S(=O)(=O)N2CCCC2)cc1 the results were Runt-SMMHC FRET 13, Tb hexokinase 13, p97 inhibitor 2, Runt-CBFb FRET -3, Hck-Nef inh 0 and RanGTP-Imp inh inconclusive.
Screening CC(=O)N1c2ccc(S(=O)(=O)N3CCC(C(=O)Nc4cccc(C)c4)CC3)cc2CC1C (configuration not stated) returned RanGTP-Imp inh 2.
For COc1ccc(Cl)cc1NC(=O)C/C(C)=N/NC(=O)Cc1ccccc1 the results were Runt-SMMHC FRET 2, Tb hexokinase -6, p97 inhibitor 15*, Runt-CBFb FRET -3, Hck-Nef inh 16, RanGTP-Imp inh 3 and p97 inh conf 6.

High-throughput results deposited in PubChem by several laboratories.
